Key:
[1] = target: T1, Glutamate NMDA receptor; Grin1/Grin2b (Rattus norvegicus) (UniProt P35439+Q00960); test: Positive allosteric modulation of recombinant rat GluN1/GluN2B receptor expressed in xenopus laevis oocyte assessed as compound concentration required to show two fold increase in glutamate and glycine-induced current response at holding potential -40mV by two electrode voltage clamp method
[2] = target: Ionotropic glutamate receptor NMDA 1/2D (Rattus norvegicus, UniProt P35439+Q62645); test: Positive allosteric modulation of recombinant rat GluN1/GluN2D receptor expressed in xenopus laevis oocyte assessed as potentiation of glutamate and glycine-induced current response at holding potential -40mV by two electrode voltage clamp method
In short: (§1)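 Two-electrode voltage clamp at -40 mV, 23°C, pH 7.4 Ba²⁺ recording solution, on Xenopus oocytes expressing rat NMDA receptors. Currents were evoked by 100 µM glutamate plus 30 µM glycine, with compound co-applied (DMSO 0.05–0.5% final). Each compound used at least 4 oocytes from at least 2 frogs.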

[3] = target: T2, Ionotropic glutamate receptor NMDA 1/2D (Rattus norvegicus) (UniProt P35439+Q62645); test: Positive allosteric modulation of recombinant rat GluN1/GluN2D receptor expressed in xenopus laevis oocyte assessed as compound concentration required to show two fold increase in glutamate and glycine-induced current response at holding potential -40mV by two electrode voltage clamp method
[4] = target: Glutamate NMDA receptor; Grin1/Grin2c (Rattus norvegicus, UniProt P35439+Q00961); test: Positive allosteric modulation of recombinant rat GluN1/GluN2C receptor expressed in xenopus laevis oocyte assessed as potentiation of glutamate and glycine-induced current response at holding potential -40mV by two electrode voltage clamp method; in short: as §1
[5] = target: T2, Ionotropic glutamate receptor NMDA 1/2D (Rattus norvegicus); test: Positive allosteric modulation of recombinant rat GluN1/GluN2D receptor expressed in xenopus laevis oocyte assessed as potentiation of glutamate and glycine-induced current response at 30 uM at holding potential -40mV by two electrode voltage clamp method relative to control; in short: as §1
[6] = target: Glutamate NMDA receptor; Grin1/Grin2b (Rattus norvegicus, UniProt P35439+Q00960); test: Positive allosteric modulation of recombinant rat GluN1/GluN2B receptor expressed in xenopus laevis oocyte assessed as potentiation of glutamate and glycine-induced current response at holding potential -40mV by two electrode voltage clamp method; in short: as §1
[7] = target: T3, Glutamate NMDA receptor; Grin1/Grin2c (Rattus norvegicus) (UniProt P35439+Q00961); test: Positive allosteric modulation of recombinant rat GluN1/GluN2C receptor expressed in xenopus laevis oocyte assessed as potentiation of glutamate and glycine-induced current response at 30 uM at holding potential -40mV by two electrode voltage clamp method relative to control; in short: as §1
[8] = target: T3, Glutamate NMDA receptor; Grin1/Grin2c (Rattus norvegicus); test: Positive allosteric modulation of recombinant rat GluN1/GluN2C receptor expressed in xenopus laevis oocyte assessed as compound concentration required to show two fold increase in glutamate and glycine-induced current response at holding potential -40mV by two electrode voltage clamp method
[9] = target: T1, Glutamate NMDA receptor; Grin1/Grin2b (Rattus norvegicus); test: Positive allosteric modulation of recombinant rat GluN1/GluN2B receptor expressed in xenopus laevis oocyte assessed as potentiation of glutamate and glycine-induced current response at 30 uM at holding potential -40mV by two electrode voltage clamp method relative to control
In short: as §1, with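 “final). […]” for “final).”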

[10] = target: T1, Glutamate NMDA receptor; Grin1/Grin2b (Rattus norvegicus); test: Positive allosteric modulation of recombinant rat GluN1/GluN2B receptor expressed in xenopus laevis oocyte assessed as potentiation of glutamate-induced current response at 30 uM at holding potential -40mV by two electrode voltage clamp method
[11] = target: T3, Glutamate NMDA receptor; Grin1/Grin2c (Rattus norvegicus); test: Positive allosteric modulation of recombinant rat GluN1/GluN2C receptor expressed in xenopus laevis oocyte assessed as potentiation of glutamate and glycine-induced current response at 10 uM at holding potential -40mV by two electrode voltage clamp method relative to control; conditions: for Activity: 30 uM, in the assay text read “at 30 uM” for “at 10 uM”; for Emax: 10 uM
In short: as §1, with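 “final). […]” for “final).”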

[12] = target: T2, Ionotropic glutamate receptor NMDA 1/2D (Rattus norvegicus); test: Positive allosteric modulation of recombinant rat GluN1/GluN2D receptor expressed in xenopus laevis oocyte assessed as potentiation of glutamate and glycine-induced current response at 10 uM at holding potential -40mV by two electrode voltage clamp method relative to control
In short: as §1, with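 “final). […]” for “final).”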

[13] = target: T1, Glutamate NMDA receptor; Grin1/Grin2b (Rattus norvegicus); test: Positive allosteric modulation of recombinant rat GluN1/GluN2B receptor expressed in xenopus laevis oocyte assessed as potentiation of glutamate and glycine-induced current response at 30 uM at holding potential -40mV by two electrode voltage clamp method relative to control
[14] = target: T1, Glutamate NMDA receptor; Grin1/Grin2b (Rattus norvegicus); test: Positive allosteric modulation of recombinant rat GluN1/GluN2B receptor expressed in xenopus laevis oocyte assessed as potentiation of glutamate and glycine-induced current response at 10 uM at holding potential -40mV by two electrode voltage clamp method relative to control; conditions: 30 uM, in the assay text read “at 30 uM” for “at 10 uM”
In short: as §1, with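 “final). […]” for “final).”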

[15] = target: T3, Glutamate NMDA receptor; Grin1/Grin2c (Rattus norvegicus); test: Positive allosteric modulation of recombinant rat GluN1/GluN2C receptor expressed in xenopus laevis oocyte assessed as potentiation of glutamate and glycine-induced current response at 30 uM at holding potential -40mV by two electrode voltage clamp method relative to control

CD [1] | EC50 [2] | CD [3] | EC50 [4] | Emax [5] | EC50 [6] | Emax [7] | CD [8] | Emax [9] | Activity [10] | Activity [11] | Activity [12] | Activity [13] | Emax [14] | Emax [11] | Emax [12] | Activity [15] | Activity [5] | Activity [7] | Activity [9] | Structure (SMILES)
1.9 µM | 1.1 µM | 4.2 µM | 0.97 µM | 208% | 1.4 µM | 226% | 2.1 µM | 259% |  |  |  |  |  |  |  |  |  |  |  | COc1ccc(OCC2c3ccc(OC(C)C)cc3CCN2C(=S)c2cccc(F)c2)cc1 (configuration not stated)
 |  | 1 µM |  | 297% |  | 252% | 1.3 µM |  | 101% |  |  |  |  |  |  |  |  |  |  | COc1ccc(OC[C@H]2c3ccc(OC(C)C)cc3CCN2C(=O)c2cccc(Cl)c2)cc1
 |  |  |  |  |  |  |  |  |  | 97% | 80% | 105% |  |  |  |  |  |  |  | CCOc1ccc(OCC2c3ccc(OC(C)C)cc3CCN2C(=O)c2cc(Cl)cc(Cl)c2)cc1 (configuration not stated)
 |  |  |  |  |  |  |  |  |  | 150% | 122% |  |  |  |  |  |  |  |  | CCOc1ccc(OCC2c3ccc(OC(C)C)cc3CCN2C(=O)c2ccc(Cl)c(Cl)c2)cc1 (configuration not stated)
1.5 µM | 0.48 µM | 0.5 µM | 0.48 µM | 293% | 0.32 µM | 307% | 0.5 µM | 214% |  |  |  |  |  |  |  |  |  |  |  | COc1ccc(OC[C@@H]2c3ccc(OC(C)C)cc3CCN2C(=S)c2cccc(Cl)c2)cc1
9 µM | 1.2 µM |  | 0.7 µM | 154% | 0.67 µM | 158% |  | 203% |  |  |  |  |  |  |  |  |  |  |  | CC(C)Oc1ccc(OCC2c3ccc(OC(C)C)cc3CCN2C(=S)c2cccc(F)c2)cc1 (configuration not stated)
4 µM | 0.41 µM |  | 0.48 µM | 152% | 0.55 µM | 141% |  | 209% |  |  |  |  |  |  |  |  |  |  |  | CC(C)Oc1ccc(OCC2c3ccc(OC(C)C)cc3CCN2C(=S)c2cccc(Cl)c2)cc1 (configuration not stated)
17 µM | 0.44 µM |  | 0.35 µM | 128% | 0.84 µM | 159% |  | 222% |  |  |  |  |  |  |  |  |  |  |  | CCOc1ccc(OCC2c3ccc(OC(C)C)cc3CCN2C(=S)c2ccc(F)c(Cl)c2)cc1 (configuration not stated)
 |  |  | 1.8 µM |  | 5.3 µM |  |  |  |  | 126% | 102% |  | 158% | 128% |  |  |  |  |  | CCOc1ccc(OCC2c3ccc(OC(C)C)cc3CCN2C(=O)c2cccc(Cl)c2)cc1 (configuration not stated)
1.4 µM | 0.58 µM |  | 0.38 µM | 179% | 0.49 µM | 154% |  | 213% |  |  |  |  |  |  |  |  |  |  |  | CCOc1ccc(OC[C@@H]2c3ccc(OC(C)C)cc3CCN2C(=S)c2cccc(F)c2)cc1
 | 2.6 µM |  | 1.8 µM |  | 3.9 µM |  |  |  |  | 270% | 312% |  | 204% | 286% | 338% |  |  |  |  | COc1ccc(OCC2c3ccc(OC(C)C)cc3CCN2C(=O)c2cccc(Br)c2)cc1 (configuration not stated)
 | 1.6 µM |  | 5 µM | 192% | 0.4 µM | 278% | 7.6 µM | 172% |  |  |  |  |  |  |  |  |  |  |  | CCOc1ccc(OCC2c3ccc(OC(C)C)cc3CCN2C(=S)c2cccc(Cl)c2)cc1 (configuration not stated)
 |  |  |  |  |  |  |  |  |  |  | 99% | 108% |  |  |  | 110% |  |  |  | COc1ccccc1OCC1c2ccc(OC(C)C)cc2CCN1C(=O)c1cccc(Cl)c1 (configuration not stated)
 | 4.3 µM |  | 4.2 µM |  | 4 µM |  |  |  |  | 187% | 193% |  | 221% | 210% | 188% |  |  |  |  | CCOc1ccc(OCC2c3ccc(OC4CCCC4)cc3CCN2C(=O)c2cccc(Cl)c2)cc1 (configuration not stated)
 | 1.7 µM |  | 1.6 µM | 390% | 1.8 µM | 294% |  | 344% |  |  |  |  |  |  |  |  | 381% | 286% | 331% | CCC(CC)Oc1ccc2c(c1)CCN(C(=O)c1cccc(Cl)c1)C2COc1ccc(OC)cc1 (configuration not stated)
 | 1.5 µM |  | 1 µM | 351% | 1 µM | 242% |  | 293% |  |  |  |  |  |  |  |  | 342% | 238% | 294% | CCOc1ccc(OCC2c3ccc(OCC(C)C)cc3CCN2C(=O)c2cccc(Cl)c2)cc1 (configuration not stated)
 | 4.3 µM |  | 3 µM | 425% | 4.8 µM | 314% |  | 165% |  |  |  |  |  |  |  |  | 284% | 279% | 152% | COc1ccc(OCC2c3ccc(N4CCOCC4)cc3CCN2C(=O)c2cccc(Br)c2)cc1 (configuration not stated)
 | 22 µM |  | 4.7 µM | 413% | 9.3 µM | 342% |  | 188% |  |  |  |  |  |  |  |  | 231% | 273% | 146% | COc1ccc(OCC2c3ccc(N4CCOCC4)cc3CCN2C(=O)c2cccc(Cl)c2)cc1 (configuration not stated)
 | 0.45 µM |  | 0.35 µM | 128% | 0.72 µM | 141% |  | 190% |  |  |  |  |  |  |  |  |  |  |  | CCOc1ccc(OCC2c3ccc(OC(C)C)cc3CCN2C(=S)c2cccc(C(F)(F)F)c2)cc1 (configuration not stated)
 | 3.4 µM |  | 3.1 µM | 364% | 2.5 µM | 325% |  | 342% |  |  |  |  |  |  |  |  | 351% | 309% | 332% | CCOc1ccc(OCC2c3ccc(OCC(C)C)cc3CCN2C(=O)c2cccc(F)c2)cc1 (configuration not stated)
 | 2 µM | 4.9 µM | 1.7 µM | 250% |  | 253% | 3.8 µM |  | 105% |  |  |  |  |  |  |  |  |  |  | COc1ccc(OC[C@H]2c3ccc(OC(C)C)cc3CCN2C(=S)c2cccc(Cl)c2)cc1
 | 4.1 µM |  | 2.5 µM | 137% | 3.2 µM | 157% |  | 123% |  |  |  |  |  |  |  |  | 136% | 154% | 124% | CC(C)Oc1ccc2c(c1)CCN(C(=O)c1cccc(F)c1)C2COc1ccc(OC(F)(F)F)cc1 (configuration not stated)
 | 0.33 µM |  | 0.34 µM | 133% | 0.27 µM | 162% |  | 191% |  |  |  |  |  |  |  |  |  |  |  | CC(C)Oc1ccc(OCC2c3ccc(OC(C)C)cc3CCN2C(=S)c2cccc(C(F)(F)F)c2)cc1 (configuration not stated)
 | 2.2 µM |  | 1.3 µM | 137% | 2.2 µM | 162% |  | 170% |  |  |  |  |  |  |  |  | 133% | 159% | 169% | CCOc1ccc(OCC2c3ccc(OC(C)C)cc3CCN2C(=O)c2ccc(F)c(Cl)c2)cc1 (configuration not stated)

Structure (SMILES) | CD [1] | EC50 [2] | CD [3] | EC50 [4] | Emax [5] | EC50 [6] | Emax [7] | CD [8] | Emax [9] | Activity [10] | Activity [11] | Activity [12] | Activity [13] | Emax [14] | Emax [11] | Emax [12] | Activity [15] | Activity [5] | Activity [7] | Activity [9]
COc1ccc(OC[C@@H]2c3ccc(OC(C)C)cc3CCN2C(=O)c2cccc(Cl)c2)cc1 | 3.5 µM | 3.8 µM | 4.4 µM |  | 267% |  | 277% | 3.5 µM | 276% |  |  |  |  |  |  |  |  |  |  | 

— ChEMBL document CHEMBL4011622, “The Structure-Activity Relationship of a Tetrahydroisoquinoline Class of N-Methyl-d-Aspartate Receptor Modulators that Potentiates GluN2B-Containing N-Methyl-d-Aspartate Receptors” (J Med Chem, 2017)
